Data from ChEMBL document CHEMBL1133092, “Drug delivery systems based on trimethyl lock lactonization: poly(ethylene glycol) prodrugs of amino-containing compounds” (J Med Chem, 2000).

What was measured:
[1] = Half life in Cell media; type: ADME
M109 [2] = assay: In vivo screening in M109 syngeneic solid mouse tumor model (i.v.); type: functional
Procedure, shortened: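 Female balb/c mice (20-25 g) implanted subcutaneously in the left flank with about 1 × 10^6 M109 cells on day 0. Dosed intravenously at 3 mg/kg/dose (DNR content) on days 3 and 6; 6 per group with untreated controls. % T/C of median tumor volumes taken when control median reached ~2000 mm3.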

P388 = assay: Growth Inhibition of P388/0 cell lines.; type: functional, cell-based; conditions: Mus musculus
Procedure, shortened: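 P388/0 murine leukemia cells seeded at 2 × 10^3 cells/well, exposed to serial dilutions for 3 days at 37 °C, 5% CO2. Alamar Blue then added and plates read after a further 4 h at 37 °C. IC50 taken from absorbance vs dilution factor plots.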

M109 [3] = assay: In vivo screening in M109 syngeneic solid mouse tumor model (i.p.); type: functional
Procedure, shortened: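 Female balb/c mice (20-25 g) implanted subcutaneously in the left flank with about 1 × 10^6 M109 cells on day 0. Dosed intraperitoneally at 3 mg/kg/dose (DNR content) on days 1 and 4; 6 per group with untreated controls. % T/C of median tumor volumes taken when control median reached ~2000 mm3.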

[4] = Half life in Rat plasma; type: ADME
Procedure, shortened: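 Conjugate dissolved in distilled water (20 mg/100 µL), then 900 µL rat plasma added. Aliquots incubated at 37 °C for various times, quenched with methanol-acetonitrile (1:1) and filtered. Remaining conjugate measured by HPLC with UV detection at 254 nm (DNR) or 280 nm (ara-C). Run in duplicate. t1/2 calculated from α phase.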

[5] = Half life in buffer at pH 7.4.; type: ADME
Procedure, shortened: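 Conjugate dissolved at 5 mg/mL in 0.1 M pH 7.4 PBS and incubated at 37 °C for various periods. Analysed by HPLC with UV detection at 254 nm (DNR) or 280 nm (ara-C). Run in duplicate.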

Compound	half-life [1]	IC50 (P388)	half-life [4]	half-life [5]	T/C (M109 [2])	T/C (M109 [3])
CCC(=O)NCCC(=O)Oc1cc(C)cc(C)c1C(C)(C)CC(=O)NC1CC(O[C@H]2C[C@](O)(C(C)=O)Cc3c(O)c4c(c(O)c32)C(=O)c2c(OC)cccc2C4=O)OC(C)C1O (stereo not given in full)	80 h	203 nM	0.2 h	> 24 h	63.7%	101.2%
CCC(=O)NCCC(=O)Oc1c(C)ccc(C)c1C(C)(C)CC(=O)NC1CC(O[C@H]2C[C@](O)(C(C)=O)Cc3c(O)c4c(c(O)c32)C(=O)c2c(OC)cccc2C4=O)OC(C)C1O (stereo not given in full)	94 h	411 nM	8 h	> 24 h	31.6%	114.8%
CCC(=O)NCCOCCOC(=O)Oc1cc(C)cc(C)c1C(C)(C)CC(=O)NC1CC(O[C@H]2C[C@](O)(C(C)=O)Cc3c(O)c4c(c(O)c32)C(=O)c2c(OC)cccc2C4=O)OC(C)C1O (stereo not given in full)	38 h	142 nM	1.1 h	> 24 h	118.4%	57.1%

Second part, led by results:

half-life [1]	IC50 (P388)	half-life [4]	half-life [5]	Compound	T/C (M109 [2])	T/C (M109 [3])
14 h	43 nM	1.9 h	> 24 h	CCC(=O)NC(C)C(=O)Oc1cc(C)cc(C)c1C(C)(C)CC(=O)NC1CC(O[C@H]2C[C@](O)(C(C)=O)Cc3c(O)c4c(c(O)c32)C(=O)c2c(OC)cccc2C4=O)OC(C)C1O (stereo not given in full)	92.5%	62.8%
36 h	389 nM	21 h	> 24 h	CCC(=O)NC(C)C(=O)Oc1c(C)ccc(C)c1C(C)(C)CC(=O)NC1CC(O[C@H]2C[C@](O)(C(C)=O)Cc3c(O)c4c(c(O)c32)C(=O)c2c(OC)cccc2C4=O)OC(C)C1O (stereo not given in full)	52.5%	153.6%
